Experimental data published in ChEMBL document CHEMBL1135828, “Syntheses and antitumor targeting G1 phase of the cell cycle of benzoyldihydroisoquinolines and related 1-substituted isoquinolines” (J Med Chem, 2002).

Each compound was assayed on L1210 (1565) (assay: Percent inhibition against cells in G 1 phase by the compound at the dose 25 uM). Details: Mus musculus.
Format: functional

Point of comparison: COc1cc2c(cc1OCC(C)C)CCN=C2C(=O)c1ccccc1, inhibition at 25 µM 63%. Against it:
- COc1cc2c(cc1OCc1ccccc1)CCN=C2C(=O)c1cccc(S(=O)(=O)c2ccc(C)cc2)c1 — higher, 70%
- COc1cc2c(cc1OCC=C(C)C)CCN=C2C(=O)c1ccccc1 — higher, 65%

These compounds were tested on L1210 (1565) (assay: Percent inhibition against cells in G 1 phase by the compound at the dose 5 uM). Details: Mus musculus.
Format: functional

Point of comparison: CCCCCOc1ccc2c(c1)CCN=C2C(=O)c1ccccc1, inhibition at 5 µM 63%. Against it:
- CCCCCOc1cc2c(cc1OC)CCN=C2C(=O)c1ccccc1 — the same, 63%
- COc1cc2c(cc1OCc1ccccc1)CCN=C2C(=O)c1cccc(O)c1 — higher, 67%

The compounds below were run on L1210 (1565) (assay: Percent inhibition against cells in G 1 phase by the compound). Details: not given.
Format: functional, Mus musculus

For CCCCCOc1cc2c(cc1OC)C(C)=NCC2, the Inhibition was 72%.

These compounds were tested on L1210 (1565) (assay: Inhibitory activity against L 1210 cell proliferation). Details: Mus musculus.
Format: functional, cell-based
How it was run: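 L1210 murine leukemia cells grown in RPMI 1640 with 10% fetal calf serum, 2 mM L-glutamine, penicillin/streptomycin and 10 mM Hepes (pH 7.4). Cells exposed to graded drug concentrations for 48 h. Microculture tetrazolium assay read-out; IC50 is the concentration reducing optical density by 50% relative to untreated controls.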

Point of comparison: COc1cc2c(cc1OCc1ccccc1)CCN=C2C(=O)c1ccccc1, IC50 4.1 µM. Against it:
- CCCCCOc1cc2c(cc1OC)CCN=C2C(=O)c1ccccc1 — within 1.5-fold, 3.7 µM
- COc1cc2ccnc(C(=O)c3ccccc3)c2cc1O — higher, > 10 µM
- COc1cc2c(cc1OCc1ccccc1)CCN=C2C(=O)c1ccccc1OC — higher, > 10 µM
- C[N+]1=C(C(=O)c2ccccc2)c2ccc(OCc3ccccc3)cc2CC1 — 2.4-fold higher, 9.8 µM
- CCCCCOc1cc2ccnc(C(=O)c3ccccc3)c2cc1OC — higher, > 10 µM
- CCCCCOc1ccc2c(c1)CCN=C2C(=O)c1ccccc1 — 4.1-fold lower, 1 µM
- COc1cc2c(cc1O)C(C(=O)c1ccccc1)=NCC2 — higher, > 10 µM
- COc1cc2c(C(=O)c3ccc(O)cc3)nccc2cc1OCc1ccccc1 — 2.8-fold higher, 11.5 µM
- COc1cc2c(cc1OCc1ccccc1)CCN=C2C(=O)c1cccc(O)c1 — within 1.5-fold, 5.3 µM
- COc1cc2c(C(=O)c3ccccc3)nccc2cc1OCc1ccccc1 — higher, > 10 µM
- COc1ccc(C(=O)C2=NCCc3cc(OCc4ccccc4)ccc32)cc1 — higher, > 10 µM
- COc1cc2c(cc1OCc1ccccc1)C(C(=O)c1ccccc1)=NCC2 — within 1.5-fold, 3.6 µM
- COc1ccc(C(=O)C2=[N+](C)CCc3cc(OCc4ccccc4)c(OC)cc32)cc1OC — higher, > 10 µM
- CCCCCOc1cc2c(cc1OC)C(C(=O)c1ccccc1)=NCC2 — within 1.5-fold, 4.5 µM
- O=C(C1=NCCc2cc(OCc3ccccc3)ccc21)c1ccccc1 — 1.6-fold higher, 6.5 µM
- CC(C)COc1ccc2c(c1)CCN=C2C(=O)c1ccccc1 — 2.9-fold higher, 11.9 µM
- COc1cc2c(cc1OCc1ccccc1)CCN=C2C(=O)c1cccc(S(=O)(=O)c2ccc(C)cc2)c1 — the same, 4.1 µM
- C/C=C/COc1cc2c(cc1OC)C(C(=O)c1ccccc1)=NCC2 — 3.2-fold higher, 13.1 µM
- CCCCCOc1cc2c(cc1OC)C(C)=NCC2 — 1.9-fold higher, 7.7 µM
- COc1cc2c(cc1OCc1ccccc1)CCN=C2c1ccccc1 — higher, > 10 µM
- COc1cc2c(cc1OCc1ccccc1)CCN=C2C(=O)c1cccc(OC(C)=O)c1 — within 1.5-fold, 4.7 µM
- COc1cc2c(cc1OCc1ccccc1)CCN=C2C(=O)c1ccccc1O — higher, > 10 µM
- COc1cc2c(cc1O)CCN=C2c1ccccc1 — higher, > 10 µM
- COc1cc2c(cc1OCC(C)C)CCN=C2C(=O)c1ccccc1 — within 1.5-fold, 6.1 µM
- COc1cc2ccnc(C(=O)c3ccccc3)c2cc1OCc1ccccc1 — higher, > 10 µM
- COc1cc2c(C(=O)c3ccccc3O)nccc2cc1OCc1ccccc1 — higher, > 10 µM
- CCCCC1=NCCc2cc(OCc3ccccc3)c(OC)cc21 — higher, > 10 µM
- CC(C)=CCOc1ccc2c(c1)CCN=C2C(=O)c1ccccc1 — within 1.5-fold, 3.8 µM
- C/C=C/COc1ccc2c(c1)CCN=C2C(=O)c1ccccc1 — higher, > 10 µM
- COc1ccc(C(=O)C2=NCCc3cc(OCc4ccccc4)c(OC)cc32)cc1OC — 3.2-fold higher, 13 µM
- COc1cc2c(C(=O)c3cccc(O)c3)nccc2cc1OCc1ccccc1 — 2.8-fold higher, 11.6 µM
- COc1cccc(C(=O)C2=NCCc3cc(OCc4ccccc4)ccc32)c1 — 2.9-fold lower, 1.4 µM
- COc1cc2c(cc1OCc1ccccc1)CCN=C2c1ccccc1O — higher, > 10 µM
- COc1cc2c(cc1O)CCN=C2C(=O)c1ccccc1 — higher, > 10 µM
- COc1ccc(C(=O)C2=NCCc3cc(OCc4ccccc4)ccc32)cc1OC — higher, > 10 µM
- COc1cc2c(cc1OCC=C(C)C)CCN=C2C(=O)c1ccccc1 — 2.3-fold higher, 9.4 µM
- COc1cc2c(C(=O)c3ccccc3)nccc2cc1O — higher, > 10 µM
- COc1cc2c(cc1OCc1ccccc1)CCN=C2C(=O)c1ccc(O)cc1 — higher, > 10 µM
- COc1cc2c(cc1OCc1ccccc1)CCN=C2C(=O)c1ccccc1OS(=O)(=O)c1ccc(C)cc1 — higher, > 10 µM
- COc1ccccc1C(=O)C1=NCCc2cc(OCc3ccccc3)ccc21 — 3-fold higher, 12.3 µM
- CCOc1cc2c(cc1OC)C(C(=O)c1ccccc1)=NCC2 — 2.9-fold higher, 11.9 µM
- COc1cc2c(cc1OCc1ccccc1)CCN=C2C(=O)c1ccc(OS(=O)(=O)c2ccc(C)cc2)cc1 — higher, > 10 µM
- COc1cccc(C(=O)C2=NCCc3cc(OCc4ccccc4)c(OC)cc32)c1 — 1.6-fold lower, 2.5 µM
- COc1ccc(COc2cc3c(cc2OC)C(C(=O)c2ccccc2)=NCC3)cc1 — 2.7-fold higher, 11.1 µM
- COc1ccc(COc2cc3ccnc(C(=O)c4ccccc4)c3cc2OC)cc1 — higher, > 10 µM
- CCCCC1=NCCc2cc(OCc3ccccc3)ccc21 — higher, > 10 µM
- c1ccc(COc2ccc3c(c2)CCN=C3c2ccccc2)cc1 — higher, > 10 µM

The compounds below were run on L1210 (1565) (assay: Percent inhibition against cells in G 1 phase by the compound at the dose 10 uM). Details: Mus musculus.
Format: functional

Point of comparison: O=C(C1=NCCc2cc(OCc3ccccc3)ccc21)c1ccccc1, inhibition at 10 µM 54%. Against it:
- COc1cc2c(cc1OCc1ccccc1)CCN=C2C(=O)c1ccccc1 — higher, 85%
